Data from ChEMBL document CHEMBL4002604, “Evaluation of biological properties of 3,3',4,4'-benzophenonetetracarboxylic dianhydride derivatives and their ability to inhibit hexokinase activity” (2017).
Calls of active or inactive are those of the source. The calls are words filed in the database; no cut-off is given here.

Legend:
[1] = tested on: P19; assay: Cytotoxicity against undifferentiated mouse P19 cells assessed as cell mass at 1 to 100 uM after 24 hrs by SRB assay relative to control; format: functional
How it was run: (§1)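 Cell mass by SRB assay in P19 cells (CRL-1825), either undifferentiated (P19SCs) or differentiated (P19dCs). Cells exposed to 1, 10 or 100 µM for 24, 48 or 72 h. Values expressed relative to untreated control. Means ± SD from at least 4 independent measurements, 6 repeats each. Significance vs control at p<0.05.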

[2] = tested on: P19; assay: Cytotoxicity against undifferentiated mouse P19 cells assessed as cell mass at 1 to 100 uM after 48 hrs by SRB assay relative to control; format: functional; how it was run: as §1
[3] = tested on: P19; assay: Cytotoxicity against undifferentiated mouse P19 cells assessed as cell mass at 1 to 100 uM after 72 hrs by SRB assay relative to control; format: functional; how it was run: as §1
[4] = tested on: P19; assay: Cytotoxicity against differentiated mouse P19 cells assessed as cell mass at 1 to 100 uM after 24 hrs by SRB assay relative to control; format: functional; how it was run: as §1
[5] = tested on: P19; assay: Cytotoxicity against differentiated mouse P19 cells assessed as cell mass at 1 to 100 uM after 48 hrs by SRB assay relative to control; format: functional; how it was run: as §1
[6] = tested on: P19; assay: Cytotoxicity against differentiated mouse P19 cells assessed as cell mass at 1 to 100 uM after 72 hrs by SRB assay relative to control; format: functional; how it was run: as §1
[7] = tested on: P19; assay: Cytotoxicity against undifferentiated mouse P19 cells assessed as metabolic activity at 1 to 100 uM after 24 hrs by resazurin assay relative to control; format: functional
How it was run: (§2)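 Metabolic activity by resazurin reduction in undifferentiated (P19SCs) or differentiated (P19dCs) P19 cells. Exposure to 1, 10 or 100 µM for 24, 48 or 72 h. Read-out relative to untreated control. Significance vs control at p<0.05.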

[8] = tested on: P19; assay: Cytotoxicity against undifferentiated mouse P19 cells assessed as metabolic activity at 1 to 100 uM after 48 hrs by resazurin assay relative to control; format: functional; how it was run: as §2
[9] = tested on: P19; assay: Cytotoxicity against undifferentiated mouse P19 cells assessed as metabolic activity at 1 to 100 uM after 72 hrs by resazurin assay relative to control; format: functional; how it was run: as §2
[10] = tested on: P19; assay: Cytotoxicity against differentiated mouse P19 cells assessed as metabolic activity at 1 to 100 uM after 24 hrs by resazurin assay relative to control; format: functional; how it was run: as §2
[11] = tested on: P19; assay: Cytotoxicity against differentiated mouse P19 cells assessed as metabolic activity at 1 to 100 uM after 48 hrs by resazurin assay relative to control; format: functional; how it was run: as §2
[12] = tested on: P19; assay: Cytotoxicity against differentiated mouse P19 cells assessed as metabolic activity at 1 to 100 uM after 72 hrs by resazurin assay relative to control; format: functional; how it was run: as §2
[13] = tested on: P19; assay: Cytotoxicity against undifferentiated mouse P19 cells assessed as mitochondrial membrane potential at 1 uM after 24 hrs by TMRF dye based fluorescence assay relative to control; format: functional
How it was run: (§3)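 Undifferentiated (P19SCs) or differentiated (P19dCs) P19 cells incubated 24 or 72 h with 1 or 100 µM. Mitochondrial membrane potential and mitochondrial superoxide levels measured and expressed relative to untreated control. Means ± SD from 4 independent measurements, at least 4 repeats each. Significance at p<0.05.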

[14] = tested on: P19; assay: Cytotoxicity against undifferentiated mouse P19 cells assessed as mitochondrial membrane potential at 100 uM after 24 hrs by TMRF dye based fluorescence assay relative to control; format: functional; how it was run: as §3
[15] = tested on: P19; assay: Cytotoxicity against undifferentiated mouse P19 cells assessed as mitochondrial membrane potential at 1 uM after 72 hrs by TMRF dye based fluorescence assay relative to control; format: functional; how it was run: as §3
[16] = tested on: P19; assay: Cytotoxicity against undifferentiated mouse P19 cells assessed as mitochondrial membrane potential at 100 uM after 72 hrs by TMRF dye based fluorescence assay relative to control; format: functional; how it was run: as §3
[17] = tested on: P19; assay: Cytotoxicity against undifferentiated mouse P19 cells assessed as mitochondrial superoxide anion level at 1 uM after 24 hrs by MitoSox dye based fluorescence assay relative to control; format: functional; how it was run: as §3
[18] = tested on: P19; assay: Cytotoxicity against undifferentiated mouse P19 cells assessed as mitochondrial superoxide anion level at 100 uM after 24 hrs by MitoSox dye based fluorescence assay relative to control; format: functional; how it was run: as §3
[19] = tested on: P19; assay: Cytotoxicity against undifferentiated mouse P19 cells assessed as mitochondrial superoxide anion level at 1 uM after 72 hrs by MitoSox dye based fluorescence assay relative to control; format: functional; how it was run: as §3
[20] = tested on: P19; assay: Cytotoxicity against undifferentiated mouse P19 cells assessed as mitochondrial superoxide anion level at 100 uM after 72 hrs by MitoSox dye based fluorescence assay relative to control; format: functional; how it was run: as §3
[21] = tested on: P19; assay: Cytotoxicity against differentiated mouse P19 cells assessed as mitochondrial membrane potential at 1 uM after 24 hrs by TMRF dye based fluorescence assay relative to control; format: functional; how it was run: as §3
[22] = tested on: P19; assay: Cytotoxicity against differentiated mouse P19 cells assessed as mitochondrial membrane potential at 100 uM after 24 hrs by TMRF dye based fluorescence assay relative to control; format: functional; how it was run: as §3
[23] = tested on: P19; assay: Cytotoxicity against differentiated mouse P19 cells assessed as mitochondrial membrane potential at 1 uM after 72 hrs by TMRF dye based fluorescence assay relative to control; format: functional; how it was run: as §3
[24] = tested on: P19; assay: Cytotoxicity against differentiated mouse P19 cells assessed as mitochondrial membrane potential at 100 uM after 72 hrs by TMRF dye based fluorescence assay relative to control; format: functional; how it was run: as §3
[25] = tested on: P19; assay: Cytotoxicity against differentiated mouse P19 cells assessed as mitochondrial superoxide anion level at 1 uM after 24 hrs by MitoSox dye based fluorescence assay relative to control; format: functional; how it was run: as §3
[26] = tested on: P19; assay: Cytotoxicity against differentiated mouse P19 cells assessed as mitochondrial superoxide anion level at 100 uM after 24 hrs by MitoSox dye based fluorescence assay relative to control; format: functional; how it was run: as §3
[27] = tested on: P19; assay: Cytotoxicity against differentiated mouse P19 cells assessed as mitochondrial superoxide anion level at 1 uM after 72 hrs by MitoSox dye based fluorescence assay relative to control; format: functional; how it was run: as §3
[28] = tested on: P19; assay: Cytotoxicity against differentiated mouse P19 cells assessed as mitochondrial superoxide anion level at 100 uM after 72 hrs by MitoSox dye based fluorescence assay relative to control; format: functional; how it was run: as §3
[29] = target: T1, Hexokinase-2 (Mus musculus) (UniProt O08528); assay: Inhibition of HK2 isolated from mouse undifferentiated P19 cell lysates at […] using [U-14C]-labeled glucose as substrate in presence of ATP and NADP by G6PD enzyme coupled spectrophotometric assay
T1 sequence (whole entry): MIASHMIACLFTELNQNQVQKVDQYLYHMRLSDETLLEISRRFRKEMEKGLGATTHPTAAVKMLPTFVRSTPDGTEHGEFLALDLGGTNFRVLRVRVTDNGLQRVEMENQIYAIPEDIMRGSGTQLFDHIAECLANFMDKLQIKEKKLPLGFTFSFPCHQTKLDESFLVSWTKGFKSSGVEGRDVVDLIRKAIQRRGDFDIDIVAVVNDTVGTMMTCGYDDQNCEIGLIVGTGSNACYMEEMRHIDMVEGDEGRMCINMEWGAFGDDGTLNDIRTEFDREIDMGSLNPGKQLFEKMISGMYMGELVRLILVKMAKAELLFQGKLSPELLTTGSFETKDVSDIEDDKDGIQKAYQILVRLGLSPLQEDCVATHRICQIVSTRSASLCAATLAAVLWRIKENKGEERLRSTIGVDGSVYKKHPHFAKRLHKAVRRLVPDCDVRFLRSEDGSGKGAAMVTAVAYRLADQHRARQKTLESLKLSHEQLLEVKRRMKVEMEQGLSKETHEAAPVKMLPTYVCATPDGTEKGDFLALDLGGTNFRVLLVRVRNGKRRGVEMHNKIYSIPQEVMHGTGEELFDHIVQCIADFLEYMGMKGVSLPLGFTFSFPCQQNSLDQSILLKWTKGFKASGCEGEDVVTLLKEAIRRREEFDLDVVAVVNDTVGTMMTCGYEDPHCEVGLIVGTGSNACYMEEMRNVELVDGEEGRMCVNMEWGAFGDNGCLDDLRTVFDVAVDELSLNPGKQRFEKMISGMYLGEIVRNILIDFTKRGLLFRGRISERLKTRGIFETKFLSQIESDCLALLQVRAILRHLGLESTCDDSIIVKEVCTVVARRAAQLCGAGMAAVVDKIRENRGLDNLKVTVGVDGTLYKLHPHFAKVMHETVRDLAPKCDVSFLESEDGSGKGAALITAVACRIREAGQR
How it was run: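 Hexokinase activity measured in supernatant of freshly prepared, centrifuged lysates of undifferentiated P19 cells. Buffer was 100 mM Tris-HCl pH 8.0 with 0.5 mM EDTA, 10 mM MgCl2, 2 mM glucose, 0.1 mM NADP and 0.1 U/ml G6PD. After 10 min preincubation at 37°C, 10 mM ATP was added to start the reaction. NADPH formation was followed at 340 nm. Four independent experiments, ≥4 repeats each.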

SMILES | Activity [1] [%] | Activity [2] [%] | Activity [3] [%] | Activity [4] [%] | Activity [5] [%] | Activity [6] [%] | Activity [7] [%] | Activity [8] [%] | Activity [9] [%] | Activity [10] [%] | Activity [11] [%] | Activity [12] [%] | other results
O=C(c1ccc2c(c1)C(=O)N(c1c[nH]c(=O)[nH]c1=O)C2=O)c1ccc2c(c1)C(=O)N(c1c[nH]c(=O)[nH]c1=O)C2=O | 115.2 | 99.4 | 97.4 | 95.8 | 88.2 | 90.8 | 113.8 | 103.2 | 109.6 | 116.3 | 105.3 | 105 | –
O=C(c1ccc2c(c1)C(=O)N(CCCO)C2=O)c1ccc2c(c1)C(=O)N(CCCO)C2=O | 106 | 101.5 | 100 | 110.6 | 97.9 | 94.7 | 105 | 98.1 | 100 | 100.1 | 101.1 | 98.1 | –
O=C(c1ccc2c(c1)C(=O)N(CCO)C2=O)c1ccc2c(c1)C(=O)N(CCO)C2=O | 83.9 | 92.4 | 106.7 | 96.2 | 108.4 | 80.5 | 101.5 | 107.8 | 113.8 | 113.3 | 103.7 | 99.4 | –
O=C(c1ccc2c(c1)C(=O)N(c1ccccc1O)C2=O)c1ccc2c(c1)C(=O)N(c1ccccc1O)C2=O | 103.6 | 102 | 106.5 | 95.6 | 93 | 79.8 | 103.5 | 99.7 | 101.2 | 105 | 105.3 | 99.4 | Activity [13]: 82.2%; Activity [14]: 89.6%; Activity [15]: 81.9%; Activity [16]: 81.6%; Activity [17]: 108.7%; Activity [18]: 108.3%; Activity [19]: 115.4%; Activity [20]: 129.9%; Activity [21]: 117.8%; Activity [22]: 112%; Activity [23]: 89.4%; Activity [24]: 93.3%; Activity [25]: 111.1%; Activity [26]: 168%; Activity [27]: 97.8%; Activity [28]: 86%
O=C(c1ccc2c(c1)C(=O)N(c1ccc(O)cc1)C2=O)c1ccc2c(c1)C(=O)N(c1ccc(O)cc1)C2=O | 90.2 | 81.8 | 86.8 | 86.7 | 48.5 | 30.9 | 88.5 | 74.4 | 79.9 | 96.2 | 87.4 | 93.8 | Activity [13]: 176.1%; Activity [14]: 206.6%; Activity [15]: 93%; Activity [16]: 116.7%; Activity [17]: 72.1%; Activity [18]: 106.6%; Activity [19]: 78.4%; Activity [20]: 72.5%; Activity [21]: 110.6%; Activity [22]: 65.8%; Activity [23]: 144.7%; Activity [24]: 136.6%; Activity [25]: 75.8%; Activity [26]: 113.2%; Activity [27]: 138%; Activity [28]: 118.8%
O=C(c1ccc2c(c1)C(=O)N(c1nc[nH]n1)C2=O)c1ccc2c(c1)C(=O)N(c1nc[nH]n1)C2=O | 81.2 | 77.6 | 45.5 | 93.3 | 96 | 82 | 92.7 | 94 | 53.2 | 114 | 96.1 | 86.5 | –
OC[C@H]1OC(O)C[C@@H](O)[C@@H]1O (some centres not stated) | 120.4 | 99.6 | 103.8 | 90.5 | 93.6 | 97.4 | 100.1 | 91.2 | 101.3 | 90.5 | 101.7 | 94.4 | inhibition [29]: Active
